Results on one substance are retold here after article PMC9948766 (Science translational medicine, 2022).

Like-named read-outs stand apart in the source and are kept apart here.

The nature of series [1]: Circular dichroism of RLX secondary structure. Format: physicochemical.
Series [2] in a line: Pharmacokinetics and biodistribution of ^125I-RLX after intraarticular injection. The arrangement: species or system Sprague Dawley rats. As to conditions: rat, in vivo.
Series [3] relates to atraumatic rat model of shoulder arthrofibrosis. The experiment in a line: Histological assessment of rat shoulder joints. Format: in vivo, Sprague Dawley rats. In short, it runs like this: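 Female Sprague Dawley rats with contracted shoulders receiving intraarticular doses (repeated 2 μg/kg injections or saline; or single 10 μg/kg microparticles or unloaded particles at equivalent PLGA mass) from remobilization. Joints fixed and decalcified at 14 or 56 days; coronal sections stained with H&E, Masson's Trichrome, Safranin O. Immune activation scored on H&E; axillary pouch thickness measured; n=5; mean ± STDev; ANOVA.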

The conditions of series [4]: humans, intravenous injection; cited from earlier work.
For series [5] the following is noted: cited from earlier work.
Series [6] has as its system mouse models of myocardial infarction. The settings on record: cited from earlier work.

As for human relaxin-2 [RLX], the “alpha helical structure (CD) after encapsulation processing” value in series [1] (after organic solvents, mechanical and thermal forces of encapsulation) was “maintenance of the alpha helical structure”. Also, the “alpha helical structure (CD, negative peaks at 208 and 222 nm) after extended incubation” value in series [1] (long-term incubation at 37 °C) is “maintenance of the alpha helical structure”. Further, in series [2], the CL is 20.6 (15.1, 31.8) (mL/kg)·hr; the “average plasma exposure, Cavg” value worked out at 2.05 ng/mL/h; the “clearance at the time of dose re-administration” value is on record as greater than 99%; the “maximum plasma exposure, Cmax” value is given as 16 ng/mL. Also, in series [2], the t1/2-α is listed as 0.954 (0.852, 1.15) h and the “t1/2-α (effective synovial half-life)” value is listed as 0.305 (0.280, 0.346) h. For the same substance, the “inflammatory infiltrate, histological scoring” value in series [3] (14 days post-treatment, n=5) was “negligible inflammation”. Also, in series [3] (56 days after remobilization, H&E, Masson's Trichrome), the joint architecture entry was “restored delineation of the humeral head and glenoid surface, absence of fibrotic adhesions”. Besides, the “inflammatory infiltrate, histological scoring” value in series [3] (56 days post-treatment, n=5) is “negligible inflammation”. Further, the “synovial membrane thickness in the axillary pouch” value in series [3] (56 days, n=5) was “restoration to baseline values”. Besides, the half-life in series [4] was 1.6 h. Also, the toxicological profile entry in series [5] (acute heart failure, 30 μg/kg/day continuous IV infusion over 48 hr) is on record as “favorable toxicological profile”. In addition, the toxicological profile entry in series [5] (induction of labor, 75μg/kg/day continuous IV infusion over 24 hr) was “favorable toxicological profile”. Also, in series [6], the “bioactive average plasma exposure concentration, Cavg” value was 20 to 40 ng/mL.
